This passage reports zone of inhibition results from ChEMBL document CHEMBL1158349, “Synthesis and antimicrobial evaluation of 1-(benzofuran-2-yl)-4-nitro-3-arylbutan-1-ones and 3-(benzofuran-2-yl)-4,5-dihydro-5-aryl-1-[4-(aryl)-1,3-thiazol-2-yl]-1H-pyrazoles” (2009).

Holding throughout (type): functional
Holding throughout (details): read-out: DIZ

One assay concerns Candida albicans. Briefly: Antifungal activity against Candida albicans at 100 ug after 48 hrs by agar disc-diffusion method. The method, boiled down: (§1)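 Disc diffusion on nutrient agar. Plates were inoculated separately with each fungus, then 6 mm paper discs wetted with the compound solution in DMSO were applied. Fluconazole was the reference drug. Plates were incubated at 37 °C, and inhibition-zone diameters were read after 48 h.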
A general note: A growth-free zone around the sample is the usual read-out of agar diffusion tests.

A further assay concerns Aspergillus niger. Briefly: Antifungal activity against Aspergillus niger at 100 ug after 48 hrs by agar disc-diffusion method. The procedure, abridged:
as §1

For the next assay, the system named is Staphylococcus aureus. The assay is described as follows: Antibacterial activity against Staphylococcus aureus at 100 ug after 24 hrs by agar disc-diffusion method. The procedure, abridged:
(§2)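 Agar disc-diffusion on nutrient agar. Sterile 6 mm filter-paper discs moistened with the test compound in DMSO were placed on plates seeded separately with each bacterium. Amoxicillin was the reference drug. Plates were incubated at 37 °C, and the growth-inhibition zone diameter was measured after 24 h.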

The subject of a further assay is Escherichia coli. The assay is described as follows: Antibacterial activity against Escherichia coli at 100 ug after 24 hrs by agar disc-diffusion method. The procedure, abridged: as §2
A further assay relates to Bacillus subtilis. Briefly: Antibacterial activity against Bacillus subtilis at 100 ug after 24 hrs by agar disc-diffusion method. The procedure, abridged: as §2

Turning to `Clc1ccc(C2CC(c3cc4ccccc4o3)=NN2c2nc(-c3ccccc3)cs2)cc1` (stereo not given), the zone of inhibition at 100 µg/disc with Candida albicans was determined as 25 mm; with Aspergillus niger it was 15 mm; in the assay on Staphylococcus aureus, 0 mm; in the assay with Escherichia coli, 12 mm; in the assay with Bacillus subtilis, 0 mm.

Consider `COc1ccc(C(CC(=O)c2cc3ccccc3o2)C[N+](=O)[O-])cc1` (stereo not given), for which the zone of inhibition at 100 µg/disc in the assay on Candida albicans was found to be 25 mm; with Aspergillus niger it was 0 mm; with Staphylococcus aureus it was 0 mm; with Escherichia coli, 12 mm; in the assay with Bacillus subtilis, 0 mm.

In the case of `O=C(CC(C[N+](=O)[O-])c1ccc(Cl)cc1)c1cc2ccccc2o1` (stereo not given), the zone of inhibition at 100 µg/disc stood at 20 mm with Candida albicans; 15 mm in the assay on Aspergillus niger; 0 mm with Staphylococcus aureus; 12 mm in the assay on Escherichia coli; 0 mm with Bacillus subtilis.

On to `CC1(C)S[C@@H]2[C@H](NC(=O)[C@H](N)c3ccc(O)cc3)C(=O)N2[C@H]1C(=O)O` [AMOXICILLIN], for which the zone of inhibition at 100 µg/disc in the assay on Staphylococcus aureus, in the assay with Escherichia coli and in the assay with Bacillus subtilis was 20 mm throughout.

Turning to `NC(=S)N1N=C(c2cc3ccccc3o2)CC1c1ccc(Cl)cc1` (stereo not given), the zone of inhibition at 100 µg/disc is 0 mm with Candida albicans; 15 mm in the assay with Aspergillus niger; 0 mm in the assay on Staphylococcus aureus; 15 mm in the assay on Escherichia coli; 12 mm with Bacillus subtilis.

Turning to `c1ccc(-c2csc(N3N=C(c4cc5ccccc5o4)CC3c3ccccc3)n2)cc1` (stereo not given), the zone of inhibition at 100 µg/disc in the assay with Candida albicans is 0 mm; in the assay on Aspergillus niger, 0 mm; with Staphylococcus aureus, 17 mm; in the assay on Escherichia coli, 25 mm; with Bacillus subtilis, 0 mm.

For `OC(Cn1cncn1)(Cn1cncn1)c1ccc(F)cc1F` [FLUCONAZOLE], the zone of inhibition at 100 µg/disc in the assay on Candida albicans and with Aspergillus niger was 20 mm throughout.

On to `NC(=S)N1N=C(c2cc3ccccc3o2)CC1c1ccccc1` (stereo not given), for which the zone of inhibition at 100 µg/disc turned out to be 5 mm in the assay with Candida albicans; 0 mm in the assay with Aspergillus niger; 0 mm in the assay with Staphylococcus aureus; 0 mm in the assay with Escherichia coli; 0 mm in the assay on Bacillus subtilis.

Turning to `O=C(CC(C[N+](=O)[O-])c1ccccc1)c1cc2ccccc2o1` (stereo not given), the zone of inhibition at 100 µg/disc with Candida albicans stood at 30 mm; with Aspergillus niger it was 0 mm; in the assay on Staphylococcus aureus, 0 mm; in the assay on Escherichia coli, 12 mm; with Bacillus subtilis, 0 mm.

`Clc1ccc(C2CC(c3cc4ccccc4o3)=NN2c2nc(-c3ccc(Br)cc3)cs2)cc1` (stereo not given): the zone of inhibition at 100 µg/disc in the assay on Candida albicans is 25 mm; in the assay on Aspergillus niger it was 0 mm; with Staphylococcus aureus, 0 mm; with Escherichia coli, 0 mm; in the assay on Bacillus subtilis, 0 mm.

For the molecule `Brc1ccc(-c2csc(N3N=C(c4cc5ccccc5o4)CC3c3ccccc3)n2)cc1` (stereo not given), the zone of inhibition at 100 µg/disc with Candida albicans, in the assay with Aspergillus niger, in the assay on Staphylococcus aureus, in the assay on Escherichia coli and in the assay on Bacillus subtilis was 0 mm each time.
